Experimental data pooled from the literature.
Compare with care: the assays were run in different laboratories.
PTGS1: Prostaglandin G/H synthase 1 (PTGS1, Homo sapiens, UniProt P23219)
FAAH: Fatty-acid amide hydrolase 1 (FAAH, Homo sapiens, UniProt O00519)
BDKRB1: B1 bradykinin receptor (BDKRB1, Homo sapiens, UniProt P46663)
USP10: Ubiquitin carboxyl-terminal hydrolase 10 (USP10, Homo sapiens, UniProt Q14694)
CCKBR: Gastrin/cholecystokinin type B receptor (CCKBR, Homo sapiens, UniProt P32239)
Tmem97: Sigma intracellular receptor 2 (Tmem97, Rattus norvegicus, UniProt Q5U3Y7)

| Structure (SMILES) | target | effect on | action | technique | concentration | setting | inhibition |
| --- | --- | --- | --- | --- | --- | --- | --- |
| Cc1ncc(C)n2nc(/C=C/c3nc(N4CCCC4)cc(N4CCOCC4)n3)nc12 | PTGS1 | enzyme activity | inhibitor | – | 10 µM | – | 10% |
| C[C@H](C(=O)N[C@H]1COc2ccccc2[C@@H]1S(C)(=O)=O)c1ccc(F)cc1 | PTGS1 | enzyme activity | inhibitor | – | 10 µM | – | -24% |
| CN(C(=O)Oc1nsnc1N1CCCCC1)c1cccc([N+](=O)[O-])c1 | FAAH | enzyme activity | inhibitor | – | 10 µM | cell membranes | 11% |
| COCc1c(-c2cc3cc(C)cc(OC)c3s2)c2c(N)ncnn2c1CN1CCNC(=O)C1 | BDKRB1 | ligand displacement | – | radioligand | 10 µM | – | 5% |
| Nc1ncnc2c1ncn2[C@@H]1O[C@H](C[C@@H](N)CC[C@H](N)C(=O)O)[C@@H](O)[C@H]1O | mRNA cap guanine-N(7) methyltransferase (RNMT, Homo sapiens, UniProt O43148) | enzyme activity | inhibitor | – | 50 µM | – | 98.2% |
| CCOC(=O)c1ccc(OC(=O)CCCCCNC(=N)N)cc1 | USP10 | enzyme activity | inhibitor | – | 10 µM | – | 3% |
| C#Cc1n[nH]c2c(-c3cn(C(C)c4ccccn4)c(=O)[nH]c3=O)cc(F)cc12 (stereo not shown) | Tyrosine-protein kinase receptor TYRO3 (TYRO3, Homo sapiens, UniProt Q06418) | enzyme activity | inhibitor | – | 1 µM | – | 79% |
| Cn1cc(-c2cc(F)cc(N3CCn4c(cc5c4CCCC5)C3=O)c2CO)cc(Nc2ccc(N3CCN(C4COC4)CC3)cn2)c1=O | Aurora kinase A (AURKA, Homo sapiens, UniProt O14965) | enzyme activity | inhibitor | – | 0.1 µM | – | 10% |
| COc1ccc(S(=O)(=O)N2CCCCC2)cc1C | CCKBR | ligand displacement | – | radioligand | 10 µM | – | < 30% |
| Cn1cc(-c2cccc(N3CCc4c(sc5c4CC(C)(C)C5)C3=O)c2CO)cc(Nc2ccncn2)c1=O | Mitogen-activated protein kinase kinase kinase 8 (MAP3K8, Homo sapiens, UniProt P41279) | enzyme activity | inhibitor | – | 1 µM | – | 16% |
| CN(C(=O)Oc1nsnc1N1CCCCC1)c1ccc(F)cc1 | FAAH | enzyme activity | inhibitor | – | 10 µM | cell membranes | 22% |
| C[C@@H](O)[C@H](N)C(=O)N1CCC[C@H]1C(=O)N1CCC[C@H]1C(=O)N[C@H](C(N)=O)[C@@H](C)O | FAAH | enzyme activity | inhibitor | – | 30 µM | – | -15% |
| CN(C(=O)Oc1nsnc1N1CCCCC1)c1ccccc1[N+](=O)[O-] | FAAH | enzyme activity | inhibitor | – | 10 µM | cell membranes | 46% |
| COCCN(CCOC)C(=O)[C@@]12C[C@@H]1[C@@H](n1cnc3c(NC(C4CC4)C4CC4)nc(Cl)nc31)[C@H](O)[C@@H]2O | 5-hydroxytryptamine receptor 2C (HTR2C, Homo sapiens, UniProt P28335) | ligand displacement | – | radioligand | 10 µM | – | 38% |
| Cc1cccc(N(C)C(=O)Oc2nsnc2N2CCCCC2)c1 | FAAH | enzyme activity | inhibitor | – | 10 µM | cell membranes | 9% |
| CC(C)N1CCC[C@H]1CNC(=O)c1cn(C2CCCC2)c(=O)c2c1c1ccccc1n2C | BDKRB1 | ligand displacement | – | radioligand | 10 µM | – | 12% |

| Structure (SMILES) | target | effect on | action | technique | concentration | setting | inhibition |
| --- | --- | --- | --- | --- | --- | --- | --- |
| OC(c1ccc(F)cc1)C(F)(F)CCN1CCC(O)(c2ccc(Cl)cc2)CC1 (racemic) | Tmem97 | ligand displacement | – | radioligand | 10 µM | – | > 50% |
| N=C(N)c1ccc2cc(OC(=O)c3ccc(N=C(N)N)cc3)ccc2c1 | USP10 | enzyme activity | inhibitor | – | 10 µM | – | 0% |
| CN(CCN1CCC(OC(=O)Nc2ccccc2-c2ccccc2)CC1)C(=O)c1ccc(CN2CCC(C(N)=O)CC2)cc1 | CCKBR | ligand displacement | – | radioligand | 1 µM | – | -9% |
| C#Cc1n[nH]c2c(-c3cn([C@@H](C)c4ccccc4)c(=O)[nH]c3=O)cc(F)cc12 | Rho-associated protein kinase 1 (ROCK1, Homo sapiens, UniProt Q13464) | enzyme activity | inhibitor | – | 0.1 µM | – | 3.5% |
| COc1ccc(S(=O)(=O)N(CC(=O)NO)CC(C)C)cc1 | Stromelysin-1 (MMP3, Homo sapiens, UniProt P08254) | enzyme activity | inhibitor | – | 10 nM | – | 20% |
| COc1cccc(N(C)C(=O)Oc2nsnc2N2CCCCC2)c1 | FAAH | enzyme activity | inhibitor | – | 10 µM | cell membranes | 17% |
| c1ccc(C(NCCNC(c2ccccc2)c2ccccc2)c2ccccc2)cc1 | CCKBR | cell-free assay | – | – | 10 µM | – | 33% |
| CCC(C)c1ccccc1OCC(=O)N1CCC(C(=O)Nc2ccc3c(c2)OCO3)CC1 (stereo not shown) | Trypanothione synthetase (Trypanosoma cruzi, UniProt Q9GT49) | enzyme activity | inhibitor | absorbance | 25 µM | – | 5.5% |
| CN(C)C(=O)COC(=O)Cc1ccc(OC(=O)c2ccc(NC(=N)N)cc2)cc1 | USP10 | enzyme activity | inhibitor | – | 10 µM | – | 2% |
| CN(C(=O)Oc1nsnc1N1CCCCC1)C1CCCCC1 | FAAH | enzyme activity | inhibitor | – | 10 µM | cell membranes | 16% |
| c1ccc(OCc2cc(OC[C@@H]3CCN3)on2)cc1 | Tmem97 | ligand displacement | – | radioligand | 10 µM | – | < 50% |
| CN(C(=O)Oc1nsnc1N1CCCCC1)C1CCCCCC1 | FAAH | enzyme activity | inhibitor | – | 10 µM | cell membranes | 21% |
| COc1cc(Nc2ncc(F)c(Nc3ccc4c(n3)NC(=O)C(C)(C)O4)n2)cc(OC)c1OC | Serine/threonine-protein kinase SIK3 (SIK3, Homo sapiens, UniProt Q9Y2K2) | binding | – | competition with immobilised ligand | 10 µM | – | 35% |
| CN(C(=O)Oc1nsnc1N1CCCCC1)c1ccc(Cl)cc1 | FAAH | enzyme activity | inhibitor | – | 10 µM | cell membranes | 16% |
| O=C(Nc1cccnn1)N1CCN([C@@H]2CCOc3cc(C(F)(F)F)ccc32)CC1 | PTGS1 | enzyme activity | inhibitor | – | 20 µM | – | 1% |
